Data published in paper PMC5741288 (Pain Reports, 2016).
Marks after values point to notes of the source that are not given here.

Assay: Treatment-emergent adverse events, tolerability
Format: in vivo, healthy men
In short: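 Healthy men received single oral tablet doses (part 1: 1–225 mg; part 2: 10, 50 mg) or placebo under double-blind randomisation. Treatment-emergent adverse events were recorded along with clinical laboratory tests, ECG, oral temperature, vital signs and physical examinations, through follow-up.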

CC(C)(O)c1ccccc1-c1ccc2[nH]c(/C=C/c3ccc(C(F)(F)F)cc3)nc2c1 [JNJ-39439335, trans-2-(2-{2-[2-(4-Trifluoromethyl-phenyl)-vinyl]-1H-benzimidazol-5-yl}-phenyl)-propan-2-ol]
TEAE Burning sensation (part 1, 30 mg (N = 5)): 0 n (%)
TEAE Chills (part 1, 30 mg (N = 5)): 0 n (%)
TEAE Dizziness (part 1, 30 mg (N = 5)): 1 (20) n (%)
TEAE Dizziness postural (part 1, 30 mg (N = 5)): 0 n (%)
TEAE Dysgeusia (part 1, 30 mg (N = 5)): 1 (20) n (%)
TEAE Fatigue (part 1, 30 mg (N = 5)): 0 n (%)
TEAE Feeling cold (part 1, 30 mg (N = 5)): 5 (100) n (%)
TEAE Feeling hot (part 1, 30 mg (N = 5)): 4 (80) n (%)
TEAE Headache (part 1, 30 mg (N = 5)): 0 n (%)
TEAE Hematoma (part 1, 30 mg (N = 5)): 0 n (%)
TEAE Hyperhidrosis (part 1, 30 mg (N = 5)): 0 n (%)
TEAE Hypoesthesia (part 1, 30 mg (N = 5)): 0 n (%)
TEAE Hypogeusia (part 1, 30 mg (N = 5)): 0 n (%)
TEAE Nausea (part 1, 30 mg (N = 5)): 0 n (%)
TEAE Orthostatic hypotension (part 1, 30 mg (N = 5)): 1 (20) n (%)
TEAE Paresthesia (part 1, 30 mg (N = 5)): 0 n (%)
TEAE Pruritus (part 1, 30 mg (N = 5)): 0 n (%)
TEAE Pyrexia (part 1, 30 mg (N = 5)): 3 (60) n (%)
TEAE Rhinitis (part 1, 30 mg (N = 5)): 0 n (%)
TEAE Thermal burn (part 1, 30 mg (N = 5)): 1 (20) n (%)
TEAE Thermohypoesthesia (part 1, 30 mg (N = 5)): 3 (60) n (%)
Total no. participants with AEs (part 1, 30 mg (N = 5)): 5 (100) n (%)
TEAE Agusia (part 1, 60 mg (N = 6)): 0 n (%)
TEAE Back pain (part 1, 60 mg (N = 6)): 0 n (%)
TEAE Burning sensation (part 1, 60 mg (N = 6)): 0 n (%)
TEAE Chills (part 1, 60 mg (N = 6)): 0 n (%)
TEAE Dizziness (part 1, 60 mg (N = 6)): 0 n (%)
TEAE Dizziness postural (part 1, 60 mg (N = 6)): 0 n (%)
TEAE Dysgeusia (part 1, 60 mg (N = 6)): 1 (17) n (%)
TEAE Fatigue (part 1, 60 mg (N = 6)): 0 n (%)
TEAE Feeling cold (part 1, 60 mg (N = 6)): 4 (67) n (%)
TEAE Feeling hot (part 1, 60 mg (N = 6)): 1 (17) n (%)
TEAE Headache (part 1, 60 mg (N = 6)): 0 n (%)
TEAE Hematoma (part 1, 60 mg (N = 6)): 0 n (%)
TEAE Hyperhidrosis (part 1, 60 mg (N = 6)): 0 n (%)
TEAE Hypoesthesia (part 1, 60 mg (N = 6)): 1 (17) n (%)
TEAE Hypogeusia (part 1, 60 mg (N = 6)): 0 n (%)
TEAE Nausea (part 1, 60 mg (N = 6)): 1 (17) n (%)
TEAE Paresthesia (part 1, 60 mg (N = 6)): 0 n (%)
TEAE Pruritus (part 1, 60 mg (N = 6)): 0 n (%)
TEAE Pyrexia (part 1, 60 mg (N = 6)): 4 (67) n (%)
TEAE Rhinitis (part 1, 60 mg (N = 6)): 0 n (%)
TEAE Thermal burn (part 1, 60 mg (N = 6)): 0 n (%)
TEAE Thermohypoesthesia (part 1, 60 mg (N = 6)): 1 (17) n (%)
Total no. participants with AEs (part 1, 60 mg (N = 6)): 6 (100) n (%)
TEAE Agusia (part 1, 120 mg (N = 6)): 0 n (%)
TEAE Back pain (part 1, 120 mg (N = 6)): 0 n (%)
TEAE Burning sensation (part 1, 120 mg (N = 6)): 0 n (%)
TEAE Chills (part 1, 120 mg (N = 6)): 1 (17) n (%)
TEAE Dizziness (part 1, 120 mg (N = 6)): 1 (17) n (%)
TEAE Dizziness postural (part 1, 120 mg (N = 6)): 1 (17) n (%)
TEAE Dysgeusia (part 1, 120 mg (N = 6)): 0 n (%)
TEAE Fatigue (part 1, 120 mg (N = 6)): 1 (17) n (%)
TEAE Feeling cold (part 1, 120 mg (N = 6)): 1 (17) n (%)
TEAE Feeling hot (part 1, 120 mg (N = 6)): 1 (17) n (%)
TEAE Headache (part 1, 120 mg (N = 6)): 1 (17) n (%)
TEAE Hematoma (part 1, 120 mg (N = 6)): 1 (17) n (%)
TEAE Hyperhidrosis (part 1, 120 mg (N = 6)): 0 n (%)
TEAE Hypoesthesia (part 1, 120 mg (N = 6)): 1 (17) n (%)
TEAE Hypogeusia (part 1, 120 mg (N = 6)): 0 n (%)
TEAE Nausea (part 1, 120 mg (N = 6)): 1 (17) n (%)
TEAE Orthostatic hypotension (part 1, 120 mg (N = 6)): 0^a n (%)
TEAE Paresthesia (part 1, 120 mg (N = 6)): 0 n (%)
TEAE Pruritus (part 1, 120 mg (N = 6)): 1 (17) n (%)
TEAE Pyrexia (part 1, 120 mg (N = 6)): 4 (67) n (%)
TEAE Rhinitis (part 1, 120 mg (N = 6)): 0 n (%)
TEAE Thermal burn (part 1, 120 mg (N = 6)): 0 n (%)
TEAE Thermohypoesthesia (part 1, 120 mg (N = 6)): 4 (67) n (%)
Total no. participants with AEs (part 1, 120 mg (N = 6)): 6 (100) n (%)
TEAE Agusia (part 1, 225 mg (N = 6)): 2 (33) n (%)
TEAE Back pain (part 1, 225 mg (N = 6)): 0 n (%)
TEAE Burning sensation (part 1, 225 mg (N = 6)): 5 (83) n (%)
TEAE Chills (part 1, 225 mg (N = 6)): 1 (17) n (%)
TEAE Dizziness (part 1, 225 mg (N = 6)): 1 (17) n (%)
TEAE Dizziness postural (part 1, 225 mg (N = 6)): 0 n (%)
TEAE Dysgeusia (part 1, 225 mg (N = 6)): 0 n (%)
TEAE Fatigue (part 1, 225 mg (N = 6)): 0 n (%)
TEAE Feeling cold (part 1, 225 mg (N = 6)): 2 (33) n (%)
TEAE Feeling hot (part 1, 225 mg (N = 6)): 5 (83) n (%)
TEAE Headache (part 1, 225 mg (N = 6)): 2 (33) n (%)
TEAE Hematoma (part 1, 225 mg (N = 6)): 0 n (%)
TEAE Hyperhidrosis (part 1, 225 mg (N = 6)): 1 (17) n (%)
TEAE Hypoesthesia (part 1, 225 mg (N = 6)): 0 n (%)
TEAE Hypogeusia (part 1, 225 mg (N = 6)): 0 n (%)
TEAE Nausea (part 1, 225 mg (N = 6)): 0 n (%)
TEAE Orthostatic hypotension (part 1, 225 mg (N = 6)): 1 (17) n (%)
TEAE Paresthesia (part 1, 225 mg (N = 6)): 3 (50) n (%)
TEAE Pruritus (part 1, 225 mg (N = 6)): 1 (17) n (%)
TEAE Pyrexia (part 1, 225 mg (N = 6)): 3 (50) n (%)
TEAE Rhinitis (part 1, 225 mg (N = 6)): 0 n (%)
TEAE Thermal burn (part 1, 225 mg (N = 6)): 3 (50) n (%)
TEAE Thermohypoesthesia (part 1, 225 mg (N = 6)): 5 (83) n (%)
Total no. participants with AEs (part 1, 225 mg (N = 6)): 6 (100) n (%)
Participants with burning feeling (not physical burn) (part 1, 225-mg dose group): 5 participants
Participants reporting at least 1 TEAE (part 1, of 59 participants receiving JNJ-39439335): 50 (85%) n (%)
Participants with minor or first-degree burns (part 1, of the 89 participants who received JNJ-39439335 or placebo): 4 participants
Thermohypoesthesia, participants (part 1, participants receiving JNJ-39439335): 23 (39%) n (%)
Thermohypoesthesia, participants (part 2): 70%
TEAE Disturbance in attention (part 2, 10 mg (N = 19)): 1 (5) n (%)
TEAE Dizziness (part 2, 10 mg (N = 19)): 0 n (%)
TEAE Dizziness postural (part 2, 10 mg (N = 19)): 0 n (%)
TEAE Dysgeusia (part 2, 10 mg (N = 19)): 4 (21) n (%)
TEAE Feeling cold (part 2, 10 mg (N = 19)): 9 (47) n (%)
TEAE Feeling hot (part 2, 10 mg (N = 19)): 6 (32) n (%)
TEAE Headache (part 2, 10 mg (N = 19)): 3 (16) n (%)
TEAE Hyperhidrosis (part 2, 10 mg (N = 19)): 2 (11) n (%)
TEAE Oropharyngeal pain (part 2, 10 mg (N = 19)): 1 (5) n (%)
TEAE Paresthesia (part 2, 10 mg (N = 19)): 7 (37) n (%)
TEAE Pyrexia (part 2, 10 mg (N = 19)): 8 (42) n (%)
TEAE Thermal burn (part 2, 10 mg (N = 19)): 0 n (%)
TEAE Thermohypoesthesia (part 2, 10 mg (N = 19)): 9 (47) n (%)
Total no. participants with AEs (part 2, 10 mg (N = 19)): 17 (89) n (%)
TEAE Disturbance in attention (part 2, 50 mg (N = 20)): 2 (10) n (%)
TEAE Dizziness (part 2, 50 mg (N = 20)): 2 (10) n (%)
TEAE Dizziness postural (part 2, 50 mg (N = 20)): 1 (5) n (%)
TEAE Dysgeusia (part 2, 50 mg (N = 20)): 5 (25) n (%)
TEAE Feeling cold (part 2, 50 mg (N = 20)): 9 (45) n (%)
TEAE Feeling hot (part 2, 50 mg (N = 20)): 8 (40) n (%)
TEAE Headache (part 2, 50 mg (N = 20)): 3 (15) n (%)
TEAE Hyperhidrosis (part 2, 50 mg (N = 20)): 2 (10) n (%)
TEAE Oropharyngeal pain (part 2, 50 mg (N = 20)): 1 (5) n (%)
TEAE Paresthesia (part 2, 50 mg (N = 20)): 9 (45) n (%)
TEAE Pyrexia (part 2, 50 mg (N = 20)): 11 (55) n (%)
TEAE Thermal burn (part 2, 50 mg (N = 20)): 2 (10) n (%)
TEAE Thermohypoesthesia (part 2, 50 mg (N = 20)): 12 (60) n (%)
Total no. participants with AEs (part 2, 50 mg (N = 20)): 19 (95) n (%)
Participants with minor burns of the mouth (part 2, 50-mg dose): 2 participants
TEAE Disturbance in attention (part 2, Total (N = 20)): 2 (10) n (%)
TEAE Dizziness (part 2, Total (N = 20)): 2 (10) n (%)
TEAE Dizziness postural (part 2, Total (N = 20)): 2 (10) n (%)
TEAE Dysgeusia (part 2, Total (N = 20)): 7 (35) n (%)
TEAE Feeling cold (part 2, Total (N = 20)): 13 (65) n (%)
TEAE Feeling hot (part 2, Total (N = 20)): 11 (55) n (%)
TEAE Headache (part 2, Total (N = 20)): 5 (25) n (%)
TEAE Hyperhidrosis (part 2, Total (N = 20)): 4 (20) n (%)
TEAE Oropharyngeal pain (part 2, Total (N = 20)): 2 (10) n (%)
TEAE Paresthesia (part 2, Total (N = 20)): 11 (55) n (%)
TEAE Pyrexia (part 2, Total (N = 20)): 12 (60) n (%)
TEAE Thermal burn (part 2, Total (N = 20)): 2 (10) n (%)
TEAE Thermohypoesthesia (part 2, Total (N = 20)): 14 (70) n (%)
Total no. participants with AEs (part 2, Total (N = 20)): 20 (100) n (%)
Severe adverse events / withdrawals because of an adverse event (parts 1 and 2): no severe adverse events reported
Tolerability (single oral doses up to 225 mg): well tolerated
